# An excerpt weighted towards active compounds, which were near 2.3% of everything screened.
# Mcl-1 Bim block: human Bim-Mcl-1 interaction inhibition; Q07820; Bead-based flow cytometry, Bim peptide-Mcl-1 binding; inhibition, % at 10 µM; 190,000 tested, 0.1% active; in the data active = inhibition above about 40%;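 also: 0% = no compound tracer wells and 100% = peptide blocker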
# Mcl1-Bid inh: Mcl-1/Bid interaction inhibition. Q07820. TR-FRET Mcl-1/Bid-Dy647 peptide binding, 1536-well. inhibition, % at 21.7 µM. 220,000 tested, 0.97% active. AID 1021;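 active = compounds that cut the binding signal by more than half at the single screening dose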;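 also: His-tagged Mcl-1 with europium anti-His antibody binding Bid BH3 peptide; 0% = Mcl-1 plus peptide wells and 100% = peptide-only wells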
# DSG3 Ab inh: inhibitors of pemphigus antibody binding to human desmoglein-3; P32926; DSG3-coupled beads, scFv-anti-DSG3-GFP binding, flow cytometry; hits give low values; binding (percent of control), % at 10 µM; 310,000 tested, 0.48% active;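 active = binding more than 3 SD below its plate's average and above zero; inconclusive = below that plate limit but binding exactly zero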;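 also: hits lower antibody fragment binding to DSG3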
# Target sequence (P32926 whole entry, looked up, the tested form may be a part): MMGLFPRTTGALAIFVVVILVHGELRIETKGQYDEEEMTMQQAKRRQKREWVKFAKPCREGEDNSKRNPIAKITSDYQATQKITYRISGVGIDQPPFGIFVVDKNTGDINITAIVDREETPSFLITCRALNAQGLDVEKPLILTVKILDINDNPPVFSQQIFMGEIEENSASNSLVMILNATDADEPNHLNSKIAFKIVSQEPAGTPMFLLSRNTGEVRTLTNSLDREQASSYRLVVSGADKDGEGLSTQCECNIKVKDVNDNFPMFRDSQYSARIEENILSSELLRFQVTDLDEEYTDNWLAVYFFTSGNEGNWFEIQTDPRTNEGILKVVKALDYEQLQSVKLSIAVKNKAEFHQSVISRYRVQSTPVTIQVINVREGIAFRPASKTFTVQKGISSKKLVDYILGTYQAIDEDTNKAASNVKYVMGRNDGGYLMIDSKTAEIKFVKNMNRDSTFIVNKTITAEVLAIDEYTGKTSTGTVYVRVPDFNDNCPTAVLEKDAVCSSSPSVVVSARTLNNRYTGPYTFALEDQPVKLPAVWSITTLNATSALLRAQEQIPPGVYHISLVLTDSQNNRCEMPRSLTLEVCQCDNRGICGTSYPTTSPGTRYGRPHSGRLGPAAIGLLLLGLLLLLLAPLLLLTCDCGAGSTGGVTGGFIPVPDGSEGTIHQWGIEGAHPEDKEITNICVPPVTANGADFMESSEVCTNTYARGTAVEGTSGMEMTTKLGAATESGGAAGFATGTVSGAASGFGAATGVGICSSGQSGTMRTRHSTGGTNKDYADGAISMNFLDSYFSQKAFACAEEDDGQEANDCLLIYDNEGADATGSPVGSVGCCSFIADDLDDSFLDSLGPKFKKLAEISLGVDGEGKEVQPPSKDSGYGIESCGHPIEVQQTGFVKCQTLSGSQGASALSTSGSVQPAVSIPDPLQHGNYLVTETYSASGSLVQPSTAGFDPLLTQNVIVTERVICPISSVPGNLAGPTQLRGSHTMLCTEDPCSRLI
# T cell HTS: T cell immune modulation candidate; 2C CD8+ T cell-vesicle binding, flow cytometry; hits give low values; response (vesicle binding), % at 7 µM; 330,000 tested, 0.068% active;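 active = response, share of CD8 T cells binding vesicles, and their 90th percentile fluorescence all below set limits, cut at about 80% in these data, passing the limit was not always enough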;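 also: values below 100% mean blocked vesicle binding to the CD8+ T cells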
#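 Test system: purified 2C TCR transgenic mouse naive CD8+ T cells. Probe or stimulus: QL9-peptide-loaded Drosophila micro-vesicles bearing Ld, ICAM-1 and B7-1. Incubation: binding step 1.5 h, 37 °C, antibody labelling 20 min, ice. Measured by: flow cytometry of vesicle-bound cells.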
# MCL1-BIM inh: inhibitors of human MCL1 binding to BIM-BH3 peptide. inhibition, % at 10.9 µM. 320,000 tested, 0.68% active. Q07820. AID 2057. GST-MCL1 / FITC-Bim-BH3 fluorescence polarization;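 active = inhibition above the mean inhibition of all tested compounds plus 3 SD, set per campaign, cut at about 40% in these data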;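 also: 0% = DMSO wells and 100% = unlabeled Bim-BH3 peptide control; higher means more loss of mP so more displacement of Bim peptide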
# Mcl1-Noxa inh: Mcl-1/Noxa interaction inhibition | 220,000 tested, 1.5% active | AID 1022 | TR-FRET Mcl-1/Noxa peptide binding, 2 h | Q07820 | inhibition, % at 21.7 µM;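 active = compounds that cut the protein-peptide binding signal by more than 50% relative to plate controls in a single-dose test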;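 also: His-tagged Mcl-1 with rhodamine Noxa BH3 peptide and terbium anti-His antibody; 0% = Mcl-1 plus Noxa peptide wells and 100% = peptide-only wells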
# Bcl-xL conf: counter-screen for MCL1 inhibitors: confirmation of human Bcl-xL inhibitors; 1,700 tested, 54% active; GST-Bcl-xL / FITC-Bim BH3 peptide FP binding; shares compounds with MCL1-BIM inh; inhibition, % at 10.9 µM;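 active = inhibition above a cutoff equal to the mean inhibition of all tested compounds plus 3 SD, cut at about 30% in these data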;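 also: 0% = DMSO wells and 100% = unlabeled Bim BH3 control peptide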
# MCL1 inh confirm: MCL1-BIM-BH3 interaction inhibition, confirmation; shares compounds with MCL1-BIM inh; GST-MCL1 / FITC-Bim-BH3 fluorescence polarization; inhibition, % at 10.9 µM; 1,700 tested, 61% active; AID 2168;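 active = inhibition above the average of all tested compounds plus 3 SD, cut at about 40% in these data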;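 also: 0% = DMSO wells and 100% = unlabeled Bim-BH3 control peptide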
# * = called active by the depositor; i = inactive; ? = inconclusive; / = no result shown; + = active, no number.
SMILES,Mcl-1 Bim block,Mcl1-Bid inh,DSG3 Ab inh,T cell HTS,MCL1-BIM inh,Mcl1-Noxa inh,Bcl-xL conf,MCL1 inh confirm
O=C(O)CC(=O)NC12CC3CC(CC(C3)C1)C2,0,14,108,225,-2,13,/,/
COC(=O)CCCC1=CC2=CC(=O)C(C)(OC(=O)C3CCCC3)C(=O)C2=CO1 (stereo not given),/,-62,92,473,63*,42,41*,63*
CCOC(=O)c1c(OCC)[nH]c2c1cc(O)c1ccccc12,8,-23,103,268,42*,75*,56*,73*
N=C1/C(=C\c2coc3ccccc3c2=O)C(=O)N=C2SC=CN12,/,-79,102,129,60*,6,61*,70*
C#CCN1C(=O)S/C(=C\c2ccc(N3CCOCC3)cc2C)C1=O,0,-6,115,186,70*,-5,121*,153*
C[C@H](CO)N1C[C@H](C)[C@H](CN(C)S(=O)(=O)c2ccc(Cl)cc2)OCc2cnnn2CCCC1=O,/,/,103,/,/,/,/,/
CN(C)c1ccc(/C=N/N(CCO)C2=NS(=O)(=O)c3ccccc32)cc1,/,/,90,208,140*,/,+,+
COc1ccc(Nc2nnc(SCc3cc(=O)n4ccsc4n3)s2)cc1,-1,-34,99,115,68*,44,-4,-3
CN1CCC(N(C)C(=O)c2ccc(Cl)c(S(=O)(=O)N3CCOCC3)c2)CC1,/,/,106,/,/,/,/,/
Fc1ccc(C2=CC(c3ccco3)n3ncnc3N2)cc1 (stereo not given),-4,-77,104,260,181*,11,11,22
CCOC(=O)c1c(C)[nH]c(C2=NNC(=Nc3ccc(OCC)cc3)SC2)c1C,-7,-65,108,336,70*,-22,21,13
CCn1c(CSc2nnc3ccccn23)nc2cc(C(=O)O)ccc21,0,-14,36*,177,110*,23,64*,86*
O=c1cc(CSc2nnc3ccccn23)c2c(ccc3ccccc32)o1,-3,-3,112,239,88*,22,-8,16
Cc1ccc2nc(-c3ccc(SCC(=O)O)nc3)[nH]c2c1,1,-4,96,224,6,31,/,/
O=C(Cc1cc(=O)oc2cc(O)ccc12)NC(Cc1ccc(Cl)cc1)C(=O)O (stereo not given),/,/,109,224,0,/,/,/
CCCCC[C@@H](/C=C/C1C(=O)C=C[C@H]1C/C=C\CCCC(=O)OC)OC(C)=O (stereo not given in full),/,/,95,/,/,/,/,/
Cc1ccccc1CCNC(=O)C1CCC(=O)N(CCc2cccc(F)c2)C1 (stereo not given),/,/,106,/,/,/,/,/
O=C(CCc1ccc(S(=O)(=O)N2CCOCC2)cc1)N/N=C/c1ccc(O)c(O)c1O,0,4,94,234,46*,73*,23,59*
Fc1ccc(-c2nnn3c2nc(NCc2ccccc2)c2ccccc23)cc1,/,-28,85,304,-2,-264,/,/
Cn1c(SCC(=O)Nc2nncs2)nnc1C1CC1,/,/,96,310,46*,/,11,29
COc1cc(OC)c(OC)cc1/C=C1/Cc2ccccc2C1=O,/,/,110,i,111*,/,85*,103*
COc1ccc(CC(=O)Nc2cccc(C(=O)Nc3cccc(C)c3)c2)cc1,-1,-34,/,174,118*,-8,1,5
CCOC(=O)[C@@H]1[C@H]2COc3ccc(Br)cc3[C@H]2N2C(=O)N(c3cccc(Cl)c3)C(=O)[C@]12C,/,/,105,384,-4,/,/,/
C[C@@H]1CN([C@@H](C)CO)C(=O)CCCn2nncc2CO[C@@H]1CN(C)S(=O)(=O)c1cccc(C#N)c1,/,/,101,/,/,/,/,/
CC(C)c1ccc(S(=O)(=O)N2CCC(C(=O)N3CCN(c4cccc(Cl)c4)CC3)CC2)cc1,/,/,115,/,/,/,/,/
SMILES,Mcl-1 Bim block,Mcl1-Bid inh,DSG3 Ab inh,T cell HTS,MCL1-BIM inh,Mcl1-Noxa inh,Bcl-xL conf,MCL1 inh confirm
COc1ccc(Cl)cc1CC=NNC(=O)c1ccncc1,/,/,95,/,/,/,/,/
Cc1ccc(C(=O)Nc2ccc(S(=O)(=O)Nc3cnc4ccccc4n3)cc2)cc1,/,/,109,493,4,/,/,/
O=C1/C(=C\c2ccco2)SC(=S)N1c1ccc(O)cc1,-5,-11,98,127,27,4,/,/
CCCCOc1ccc(C2=NNC(=O)CC2)cc1,-2,-7,110,218,-4,14,/,/
CCSC1=N/C(=C\c2ccc(-c3ccccc3[N+](=O)[O-])o2)C(=O)S1,-1,-19,97,472,90*,48,120*,141*
O=C(Nc1ccc(F)cc1F)c1noc2c1CCC2,-1,-24,102,199,47*,19,19,66*
O=c1[nH]c2ccccc2nc1/C=C(\O)c1cccs1,1,-6,91,140,100*,-11,88*,91*
NC(=S)Nc1cccc2cc3ccccc3cc12,6,-62,96,296,53*,31,81*,95*
O=C(c1ccc([N+](=O)[O-])cc1Cl)N1CCN(Cc2ccccc2)CC1,/,/,103,/,/,/,/,/
CCCN(C(=O)CSc1ccccc1C(=O)O)C1CCS(=O)(=O)C1 (stereo not given),/,/,?,200,/,/,/,/
CN(C(=O)CN1C(=O)c2cccc(N)c2C1=O)C1CCCCC1,/,/,98,421,73*,/,56*,77*
COc1ccc(-c2c(C)c3ccc(O)cc3oc2=O)cc1OC,/,/,99,167,-1,/,/,/
Cc1ccc(C2C3CN(C(C)C)CC=C3C(C#N)=C(N)C2(C#N)C#N)cc1 (stereo not given),-6,-39,99,208,116*,8,59*,104*
CC1(C)CC(=O)C2=C(C1)OC(N)=C(C#N)C2c1ccccc1 (stereo not given),-2,-70,100,404,3,32,/,/
O=C(N/N=C/c1ccc(-c2ccccc2C(=O)O)o1)c1cccs1,2,0,86,191,71*,79*,40*,73*
COc1ccc(C(=O)Nc2cc(OC)c(NC(=O)Nc3ccccc3)cc2OC)cc1,/,/,98,/,/,/,/,/

# Assay outcomes from PubChem.
